Test results taken from ChEMBL document CHEMBL1250445, “Fluorogenic probes for monitoring peptide binding to class II MHC proteins in living cells” (Nat Chem Biol, 2007).
Active and inactive are the calls of the source. No cut-off for these calls is given here. *1 amine or outer side, *2 acyl side, *3 side chain or, on linkers, in order; H or OH if unused. Where a SMILES comes first, the peptide text is derived from it. [ ]: non-standard residue; d: D form. The star is where a group is joined. X1 = CN(C)c1ccc2c(c1)C(=O)N(C[C@H](N[*:1])C(=O)[*:2])C2=O; X2 = CN(C)c1ccc2cc(C(=O)O)c(C(=O)*)cc2c1; X3 = CN(C)c1ccc(CC(=O)*)c(C(=O)O)c1; Dap = NC[C@H](N)C(=O)O

How the values were obtained:
Assay type in all cases: cell-based
[1] = target: T1, HLA class II histocompatibility antigen, DRB1-15 beta chain (Homo sapiens, UniProt P01903+P01911, A100R/D57E/F55L/F60I/F76Y/I96L/L162R/M171V/P40L/Q125E/R42F/V115G/Y59C); assay: Displacement of biotin-HA from recombinant soluble HLA-DR1 expressed in […] at acidic pH by ELISA
[2] = target: HLA class II histocompatibility antigen, DRB1-15 beta chain (Homo sapiens) (UniProt P01911); assay: Binding affinity to recombinant soluble HLA-DR1 expressed in […] assessed as fluorescence lifetime by fluorescence lifetime imaging microscopy
[3] = target: T1, HLA class II histocompatibility antigen, DRB1-15 beta chain; assay: Displacement of biotin-HA from recombinant soluble HLA-DR1 expressed in […] by ELISA
[4] = target: HLA class II histocompatibility antigen, DRB1-15 beta chain (Homo sapiens) (UniProt P01911); assay: Binding affinity to recombinant soluble HLA-DR1 expressed in human T2 cells assessed as increase in fluorescence lifetime at 1 uM by fluorescence lifetime imaging microscopy
[5] = target: HLA class II histocompatibility antigen, DRB1-15 beta chain (Homo sapiens) (UniProt P01911); assay: Binding affinity to recombinant soluble HLA-DR1 expressed in […] assessed as relative fluorescence intensity by fluorescence spectral assay
[6] = target: HLA class II histocompatibility antigen, DRB1-15 beta chain (Homo sapiens) (UniProt P01911); assay: Activation of HLA-DR1 positive B cells assessed as IL2 secretion
Summary of the method: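 HLA-DR1-positive B cells were pulsed with peptide and used as antigen-presenting cells for the HLA-DR1-restricted, HA-specific HA1.7 T cell hybridoma. Activation was read as IL-2 secretion in a thymidine incorporation bioassay, in c.p.m. Triplicate measurements, with SD shown.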

| IC50 [1] [nM] | Time [2] [nanoseconds] | IC50 [3] [nM] | Activity [5] [cps/nM] | SMILES | also measured |
| --- | --- | --- | --- | --- | --- |
| 28 | – | – | – | CSCC[C@H](NC(=O)[C@H](CO)NC(=O)[C@H](CCCN=C(N)N)NC(=O)[C@H](CNC(=O)Cc1ccc(N(C)C)cc1C(=O)O)NC(C)=O)C(=O)N[C@@H](C)C(=O)N[C@@H](C)C(=O)N[C@@H](C)C(=O)N[C@@H](C)C(=O)N[C@@H](CC(C)C)C(=O)O (Ac-[Dap](X3)RSMAAAAL-OH) | – |
| 4 | 0.82 | 4 | 599 | CSCC[C@H](NC(=O)[C@H](CO)NC(=O)[C@H](CCCNC(=N)N)NC(=O)[C@@H](N)CN1C(=O)c2ccc(N(C)C)cc2C1=O)C(=O)N[C@@H](C)C(=O)N[C@@H](C)C(=O)N[C@@H](C)C(=O)N[C@@H](C)C(=O)N[C@@H](CC(C)C)C(=O)O (H-[X1]RSMAAAAL-OH) | Activity [4]: Active |
| – | 0.6 | – | 578 | CC(C)C[C@H](NC(=O)[C@H](CCCCN)NC(=O)[C@H](CC(C)C)NC(=O)[C@@H](NC(=O)[C@H](CC(N)=O)NC(=O)[C@H](CCC(N)=O)NC(=O)[C@H](CCCCN)NC(=O)[C@@H](NC(=O)[C@H](Cc1ccc(O)cc1)NC(=O)[C@H](CCCCN)NC(=O)[C@@H]1CCCN1C(=O)[C@@H](N)CN1C(=O)c2ccc(N(C)C)cc2C1=O)C(C)C)[C@@H](C)O)C(=O)N[C@@H](C)C(=O)N[C@H](C(=O)O)[C@@H](C)O | Activity [6]: Active |
| 27 | – | – | – | CSCC[C@H](NC(=O)[C@H](CO)NC(=O)[C@H](CCCNC(=N)N)NC(=O)[C@H](CNC(=O)c1cc2cc(N(C)C)ccc2cc1C(=O)O)NC(C)=O)C(=O)N[C@@H](C)C(=O)N[C@@H](C)C(=O)N[C@@H](C)C(=O)N[C@@H](C)C(=O)N[C@@H](CC(C)C)C(=O)O (Ac-[Dap](X2)RSMAAAAL-OH) | – |
| – | – | > 1000 | – | CN(C)c1ccc2c(c1)C(=O)N(C[C@H](NC(=O)OCC1c3ccccc3-c3ccccc31)C(=O)O)C2=O | – |
| – | – | > 10000 | – | C[C@@H](O)[C@H](NC(=O)[C@H](CCC(=O)O)NC(=O)[C@@H](N)CN1C(=O)c2ccc(N(C)C)cc2C1=O)C(=O)N[C@@H](CC(=O)O)C(=O)N[C@@H](CCCCN)C(=O)N[C@@H](CC(=O)O)C(=O)N[C@@H](CCCCN)C(=O)N[C@@H](CO)C(=O)N[C@@H](CCCN=C(N)N)C(=O)O (H-[X1]ETDKDKSR-OH) | – |
